Molecules are shown by their SMILES. Active and inactive are the calls of the source. The rule behind the calls is not given here.

For one molecule, Activity, CC50 and Ratio results are on record in ChEMBL document CHEMBL4818983, “Structure-activity relationship and hypoglycemic activity of tricyclic matrines with advantage of treating diabetic nephropathy” (Eur J Med Chem, 2020).

The nature of data set [1]: Acute toxicity in Kunming mouse assessed as effect on blood GPT level at 250 to 1000 mg/kg, po administered as single dose measured for 7 days. Type of data set: organism-based. Particulars: in vivo, 168 h, dose 250-1000 mg/kg, time 7 day. The method in brief: (§1)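 Kunming mice each received one oral dose at 250, 500, 750 or 1000 mg·kg^-1 and were closely monitored for 7 days. At the end, blood was sampled and GOT, GPT, BUN and CRE were measured […] as liver and kidney function markers.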

Data set [2] has as its system Mus musculus. Briefly: Antidiabetic activity in KK-Ay mouse assessed as effect on cholesterol level at 100 mg/kg, po for 24 hrs by ELISA (reference value: 7.38 +/- 1.03 mM). Type of data set: functional.
For data set [3], the system named is Mus musculus. Briefly: Anti-diabetic activity in overnight fasted diabetic KK-Ay mouse assessed as increase in insulin responsiveness by measuring blood glucose at 50 to 100 mg/kg, po measured after 35 days by insulin tolerance test. Type of data set: functional, organism-based. Particulars: dose 50-100 mg/kg, time 35.0 day. The method in brief:
(§2)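 KK-Ay mice orally treated with 50 or 100 mg/kg compound or 5 mg/kg rosiglitazone, C57BL/6J as normal controls. After 35 days of treatment, oral glucose tolerance test and insulin tolerance test run. Blood glucose plotted against time, AUC calculated. Mean ± SD, 8-9 mice per group.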

For data set [4], the system named is HepG2. Briefly: Increase in glucose consumption in human HepG2 cells at 10 to 40 uM measured after 24 hrs. Type of data set: functional, cell-based. The settings on record: dose 10-40 µM. The method in brief:
(§3)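 HepG2 cells treated 24 h at the indicated concentrations; RGZ as reference. Supernatants used for glucose consumption and lactate release; lysed cells used for ATP, normalized to protein content. Mean ± SD of 3 or 4 separate experiments; compared with DMSO.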

The species named for data set [5] is Mus musculus. Briefly: Anti-diabetic activity in high fat diet-fed C57BL/6J mouse model of obesity and diabetes assessed as […] in total protein level in urine measured after 24 hrs. Type of data set: functional, organism-based. The essentials:
(§4)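 Before study end, 24-h urine collected from C57BL/6J controls and KK-Ay mice (untreated, oral 50 or 100 mg/kg compound, or 5 mg/kg rosiglitazone). Volume, glucose, total protein and microalbumin measured by kits. Mean ± SD, 8-9 mice per group, vs C57BL/6J or untreated KK-Ay.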

In data set [6] the test system is Mus musculus. Kind of data set: Anti-diabetic activity in high fat diet-fed KK-Ay mouse model of obesity and diabetes assessed as improved pathological changes in pancreas at 50 to 100 mg/kg, po by hematoxylin and eosin staining based histopathological analysis. Type of data set: functional, organism-based. Particulars: dose 50-100 mg/kg. The method in brief:
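Mice sacrificed at study end, with KK-Ay given 50 or 100 mg/kg compound or 5 mg/kg rosiglitazone orally and C57BL/6J as normal controls. Kidney and pancreas sections H&E stained, imaged at 200×, pathological changes scored. Mean ± SD of 8-9 mice per group.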

Data set [7] has as its system HepG2. Briefly: Induction of glycolysis in human HepG2 cells assessed as increase in lactate release at 10 to 40 uM measured after 24 hrs. Particulars: dose 10-40 µM.
The nature of data set [8]: Acute toxicity in Kunming mouse assessed as effect on blood CRE level at 250 to 1000 mg/kg, po administered as single dose measured for 7 days. The settings on record: in vivo, 168 h, dose 250-1000 mg/kg, time 7 day. Type of data set: organism-based. The essentials:
as §1

Data set [9] in a line: Acute toxicity in Kunming mouse assessed as effect on blood BUN level at 250 to 1000 mg/kg, po administered as single dose measured for 7 days. Type of data set: organism-based. Particulars: in vivo, 168 h, dose 250-1000 mg/kg, time 7 day. The essentials:
as §1

For data set [10], the system named is HepG2. Briefly: Induction of glycolysis in human HepG2 cells assessed as reduction in cellular ATP production at 10 to 40 uM measured after 24 hrs. Type of data set: functional, cell-based. Particulars: dose 10-40 µM. The essentials: as §3
Data set [11] deals with L6. Briefly: Increase in glucose consumption in rat L6 cells at 10 to 40 uM measured after 24 hrs. Particulars: dose 10-40 µM. Type of data set: functional, cell-based. The method in brief:
(§5)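 L6 myotubes treated with DMSO, compound or RGZ (20 μM) at the indicated concentrations for 24 h. Culture supernatants assayed for glucose consumption and lactate release; lysed cells assayed for ATP, normalized to protein. Mean ± SD of 3 independent experiments vs DMSO.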

Data set [12] relates to Mus musculus. Briefly: Antidiabetic activity in KK-Ay mouse assessed as reduction in fasting blood glucose level at 50 mg/kg, po for 50 days by glucose oxidase method (reference value: 13.2 +/- 2.51 mM). Type of data set: functional. Particulars: time 50 day. The essentials:
(§6)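 Lipogenic-diet KK-Ay mice given 50 or 100 mg/kg compound or 5 mg/kg rosiglitazone orally for 50 days, C57BL/6J as normal controls. Fasting blood glucose, glycosylated haemoglobin, AGE, insulin, HOMA-IR, cholesterol, LDL-c, TG, serum creatinine and BUN determined. Mean ± SD, 8-9 mice per group.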

Data set [13] concerns L6. Briefly: Induction of glycolysis in rat L6 cells assessed as increase in lactate release at 10 to 40 uM measured after 24 hrs. The settings on record: dose 10-40 µM.
Data set [14] in a line: Acute toxicity in Kunming mouse assessed as effect on blood GOT level at 250 to 1000 mg/kg, po administered as single dose measured for 7 days. Type of data set: organism-based. Particulars: in vivo, 168 h, dose 250-1000 mg/kg, time 7 day. The method in brief:
as §1

Data set [15] concerns Mus musculus. Kind of data set: Anti-diabetic activity in high fat diet-fed KK-Ay mouse model of obesity and diabetes assessed as reduction in total protein level in urine at 50 to 100 mg/kg, po measured after 24 hrs. The settings on record: dose 50-100 mg/kg. Type of data set: functional, organism-based. The method in brief: as §4
The test system of data set [16] is Mus musculus. Kind of data set: Antidiabetic activity in KK-Ay mouse assessed as effect on glycosylated haemoglobin level at 50 mg/kg, po for 50 days by glucose oxidase method (reference value: 8.74 +/- 1.08%). Type of data set: functional. The settings on record: time 50 day. The method in brief:
as §6

In data set [17] the test system is Mus musculus. Kind of data set: Antidiabetic activity in KK-Ay mouse assessed as reduction in fasting blood glucose level at 100 mg/kg, po for 50 days by glucose oxidase method (reference value: 13.3 +/- 2.85 mM). Type of data set: functional. Particulars: time 50 day. The essentials: as §6
A short description of data set [18]: Effect on high fat diet-fed KK-Ay mouse model of obesity and diabetes assessed as water intake at 50 mg/kg, po (reference value: 21.2 +/- 4.17 ml/day). Type of data set: ADME, organism-based. The settings on record: in vivo. The method in brief:
(§7)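 KK-Ay mice on lipogenic diet, with C57BL/6J mice as normal controls, dosed orally at 50 or 100 mg/kg (test) or 5 mg/kg (RGZ). Food intake (g/day), water intake (mL/day) and body weight recorded before and after treatment; body weight gain calculated. Mean±SD, 8-9 mice per group.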

Data set [19] has as its system L6. Kind of data set: Induction of glycolysis in rat L6 cells assessed as reduction in cellular ATP production at 10 to 40 uM measured after 24 hrs. The settings on record: dose 10-40 µM. Type of data set: functional, cell-based. The essentials: as §5
The test system of data set [20] is Mus musculus. Kind of data set: Anti-diabetic activity in overnight fasted diabetic KK-Ay mouse assessed as reduction in blood glucose AUC at 5 mg/kg, po […] measured after 35 days by oral glucose tolerance test. Type of data set: functional, organism-based. The method in brief: as §2
Data set [21] can be described thus: Cytotoxicity against human HepG2 cells after 24 hrs by MTT assay. Type of data set: cell-based. The method in brief:
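HepG2 cells exposed to compound; cell growth measured; CC50 derived from the concentration–growth relationship.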

Data set [22] relates to Mus musculus. Briefly: Antidiabetic activity in KK-Ay mouse assessed as effect on serum Creatinine level at 50 mg/kg, po for 24 hrs by ELISA (reference value: 124 +/- 35.1 uM). Type of data set: functional.
For data set [23], the system named is HepG2. Briefly: Increase in glucose consumption in human HepG2 cells assessed as Gx/GDMSO ratio at 25 uM by glucose oxidase assay. Type of data set: functional. The method in brief:
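HepG2 glucose consumption screen. Test compounds at 25 μM, metformin at 5 mM. Activity expressed as ratio of glucose consumption to DMSO-treated cells (Gx/G_DMSO).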

The nature of data set [24]: Effect on high fat diet-fed KK-Ay mouse model of obesity and diabetes assessed as total body weight gain at 100 mg/kg, po (reference value: 43.5 +/- 5.24 g). Type of data set: ADME, organism-based. Particulars: in vivo. The method in brief: as §7

Turning to `CCCC[C@@H]1[C@H]2CCCN3CCC[C@@H](CN1S(=O)(=O)c1ccc(C(F)(F)F)cc1)[C@@H]23`, the Activity result in [1] is “Non-Toxic”; in the data set with Mus musculus [2], 5.55 mM; with HepG2 [4] it was “Dose-Dependent Effect”; in the data set on HepG2 [7] it was “Dose-Dependent Effect”; in data set [8], “Non-Toxic”; in data set [9] it was “Non-Toxic”. In addition, the Activity entry was “Dose-Dependent Effect” in the data set with HepG2 [10]; “Dose-Dependent Effect” in the data set with L6 [11]; 9.44 mM in the data set with Mus musculus [12]; “Dose-Dependent Effect” with L6 [13]; “Non-Toxic” in data set [14]; 7.07% in the data set with Mus musculus [16]. Moreover, the Activity in the data set with Mus musculus [17] stood at 8.18 mM; in data set [18], 13.8 mL/day; with Mus musculus [22], 88.8 µM; in [24] it was 2.53 g. In addition, the result in the data set with Mus musculus [3], with Mus musculus [6], with Mus musculus [15], in the data set with L6 [19] and in the data set with Mus musculus [20] was Active. In addition, the outcome in the data set listed under Mus musculus [5] was inactive. The molecule also showed a 50% cytotoxic concentration (CC50) at 24 h in data set [21] of 642 µM. In the data set on HepG2 [23], the Ratio worked out at 1.49.
